Where two headings read alike, the source gives them in different places.
Columns and labels:
thrombin [1] = biological target: T1, thrombin (Homo sapiens, UniProt P00734); assay: Determination of kcat/Km with thrombin; format: biochemical
How it was run: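 Thrombin at 50 nmol L−1 with seven substrate concentrations from 1 to 30 μmol L−1, sampled at 5, 15, 30 and 60 min. Reactions stopped with SDS sample buffer and run on tricine gels. Percent cleavage = (lower band − background)/(lower + upper band − 2×background), uncleaved-substrate value subtracted. Percent × starting concentration gives product. Velocity is the slope of the linear product-versus-time segment. Km and kcat come from the Lineweaver–Burke intercept and slope.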

factor XIIa = biological target: T2, factor XIIa (Homo sapiens, UniProt P00748); assay: Enzyme cleavage by factor XIIa; format: biochemical; conditions: 5 μmol L^−1 peptide, 50 nmol L^−1 enzyme
T2 sequence (P00748 373-615 limits assumed): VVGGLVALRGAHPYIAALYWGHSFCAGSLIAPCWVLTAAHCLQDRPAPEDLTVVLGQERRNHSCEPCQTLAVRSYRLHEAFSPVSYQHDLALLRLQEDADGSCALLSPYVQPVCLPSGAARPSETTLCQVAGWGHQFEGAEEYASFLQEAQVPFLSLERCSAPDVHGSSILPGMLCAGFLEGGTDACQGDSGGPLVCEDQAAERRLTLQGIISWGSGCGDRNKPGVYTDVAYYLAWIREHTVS

chymotrypsin = assay: Enzyme cleavage by chymotrypsin; format: biochemical; conditions: 5 μmol L^−1 peptide, 50 nmol L^−1 enzyme
[2] = set-up: species or system mice; conditions: mouse, in vivo, iv
[3] = system: clots at the end of the amputated tail tips; assay: In vivo clot imaging after tail amputation; set-up: species or system wildtype FVB mice; conditions: 10 nanomoles iv, 24 hours, p = 0.045
How it was run: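 Wildtype FVB mouse tails clipped 2.5 mm from the tip. 20 min later, 10 nanomoles cleavable or control probe given i.v. At 24 h, under ketamine/midazolam (80, 5 mg kg−1), tail-tip clots imaged by fluorescence dissecting microscope (ex 620/60, em 700/75). Intensity quantified from images.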

atherosclerotic plaques [4] = assay: Imaging of carotid plaques after co-injection of two probes; format: in vivo, LDLR−/− mice; conditions: rhodamine-labelled DPRSFL–ACPP, two animals
How it was run: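 LDLR−/− mice (C57BL/6 background) fed 0.5% cholesterol diet for 1–2 years, given rhodamine-labelled test probe plus Cy5-labelled MMP-cleavable probe intravenously. At 6 h, under anaesthesia, the carotid was exposed and imaged by fluorescence dissecting microscope. Carotid bifurcation and aortic arch imaged postmortem (rhodamine ex 560/25, em 607/36; Cy5 ex 620/60, em 700/75). Tissue then frozen for histology.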

factor XIa = factor XIa (Homo sapiens, UniProt P03951); assay: Enzyme cleavage by factor XIa; format: biochemical; conditions: 5 μmol L^−1 peptide, 50 nmol L^−1 enzyme
atherosclerotic plaques [5] = assay: Distribution of fluorescence within sectioned plaques; format: in vivo, LDLR−/− mice; conditions: 15 plaques, n = 5 mice, p = 0.023 paired t-test
[6] = biological target: activated protein C (APC) (Homo sapiens, UniProt P04070); assay: Enzyme cleavage by activated protein C; format: biochemical; conditions: 5 μmol L^−1 peptide, 50 nmol L^−1 enzyme
trypsin = assay: Enzyme cleavage by trypsin; format: biochemical; conditions: 5 μmol L^−1 peptide, 50 nmol L^−1 enzyme
human atheromas = assay: Ex vivo incubation of human carotid endarterectomy specimens
How it was run: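 Fresh carotid endarterectomy specimens from five patients, held on ice, embedded in 0.5% agarose, cut into 2 mm slices. Slices from the same specimen incubated 1 h in 10 μmol L−1 Cy5-labelled cleavable or control probe; two sections also with 110 or 220 μmol L−1 argatroban. Fluorescence measured on cryosections, background-subtracted. Slices homogenised in SDS sample buffer, centrifuged, supernatant run on gel. Paired t-test.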

thrombin [7] = biological target: T1, thrombin; assay: Enzyme cleavage by purified thrombin; format: biochemical
plasmin = plasmin (Homo sapiens, UniProt P00747); assay: Enzyme cleavage by plasmin; format: biochemical; conditions: 5 μmol L^−1 peptide, 50 nmol L^−1 enzyme
factor VIIa = biological target: T3, factor VIIa (Homo sapiens, UniProt P08709); assay: Enzyme cleavage by factor VIIa; format: biochemical; conditions: 5 μmol L^−1 peptide, 50 nmol L^−1 enzyme
T3 sequence (P08709 213-466 limits assumed): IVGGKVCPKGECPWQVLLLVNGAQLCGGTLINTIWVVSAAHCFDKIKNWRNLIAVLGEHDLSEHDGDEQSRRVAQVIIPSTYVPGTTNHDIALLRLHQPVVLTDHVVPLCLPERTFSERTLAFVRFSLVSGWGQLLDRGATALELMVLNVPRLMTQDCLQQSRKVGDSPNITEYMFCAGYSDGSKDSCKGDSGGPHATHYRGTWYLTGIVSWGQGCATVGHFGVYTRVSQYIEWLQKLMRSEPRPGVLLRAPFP
T3 sequence (P08709 61-212 limits assumed): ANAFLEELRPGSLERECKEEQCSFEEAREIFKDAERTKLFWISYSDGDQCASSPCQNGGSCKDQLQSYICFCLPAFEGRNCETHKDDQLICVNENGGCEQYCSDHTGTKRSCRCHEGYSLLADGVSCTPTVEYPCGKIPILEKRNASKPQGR

atherosclerotic plaques [8] = assay: Aorta and plaque fluorescence sorted by histologic group; format: in vivo, mice
Active thrombin in serum [9] = biological target: T4, Active thrombin in serum (Mus musculus, UniProt P19221)
neutrophil elastase = biological target: T5, neutrophil elastase (Homo sapiens, UniProt P08246); assay: Enzyme cleavage by neutrophil elastase; format: biochemical; conditions: 5 μmol L^−1 peptide, 50 nmol L^−1 enzyme
T5 sequence (P08246 30-267): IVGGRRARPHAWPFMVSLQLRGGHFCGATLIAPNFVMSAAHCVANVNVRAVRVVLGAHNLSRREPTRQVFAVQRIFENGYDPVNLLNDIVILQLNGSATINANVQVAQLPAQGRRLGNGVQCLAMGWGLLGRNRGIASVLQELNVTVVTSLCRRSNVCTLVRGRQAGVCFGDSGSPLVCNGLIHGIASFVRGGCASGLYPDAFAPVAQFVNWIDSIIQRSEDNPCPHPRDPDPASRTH

factor Xa = factor Xa (Bos taurus, UniProt P00743); assay: Enzyme cleavage by factor Xa; format: biochemical; conditions: 5 μmol L^−1 peptide, 50 nmol L^−1 enzyme
cathepsin G = biological target: T6, cathepsin G (Homo sapiens, UniProt P08311); assay: Enzyme cleavage by cathepsin G; format: biochemical; conditions: 5 μmol L^−1 peptide, 50 nmol L^−1 enzyme
T6 sequence (P08311 21-255): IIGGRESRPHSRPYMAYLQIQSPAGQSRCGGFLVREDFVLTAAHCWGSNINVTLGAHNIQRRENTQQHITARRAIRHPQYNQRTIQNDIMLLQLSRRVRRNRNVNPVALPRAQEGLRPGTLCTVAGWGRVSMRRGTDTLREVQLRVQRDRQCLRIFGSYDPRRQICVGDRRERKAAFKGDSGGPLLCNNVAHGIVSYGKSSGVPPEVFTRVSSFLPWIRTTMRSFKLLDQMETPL

Active thrombin in serum [10] = biological target: T4, Active thrombin in serum; assay: biochemical; conditions: read-out: inhibition of DPRSFL–ACPP proteolysis by serum
thrombin [11] = biological target: T1, thrombin; conditions: thrombin activity on native receptor; cited from earlier work
[12] = 50 nmol L^−1 thrombin, 1 to 30 μmol L^−1 peptide, 5-60 min, gel read-out

Sequence of plasmin (P00747 581-810 limits assumed, species assumed): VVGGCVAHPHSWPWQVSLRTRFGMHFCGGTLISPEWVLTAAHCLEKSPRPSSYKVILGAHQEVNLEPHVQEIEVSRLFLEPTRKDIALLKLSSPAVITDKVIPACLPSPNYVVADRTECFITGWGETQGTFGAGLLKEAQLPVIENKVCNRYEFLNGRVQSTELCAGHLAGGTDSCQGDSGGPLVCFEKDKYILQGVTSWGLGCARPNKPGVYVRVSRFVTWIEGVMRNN
Sequence of plasmin (P00747 97-580 limits assumed, species assumed): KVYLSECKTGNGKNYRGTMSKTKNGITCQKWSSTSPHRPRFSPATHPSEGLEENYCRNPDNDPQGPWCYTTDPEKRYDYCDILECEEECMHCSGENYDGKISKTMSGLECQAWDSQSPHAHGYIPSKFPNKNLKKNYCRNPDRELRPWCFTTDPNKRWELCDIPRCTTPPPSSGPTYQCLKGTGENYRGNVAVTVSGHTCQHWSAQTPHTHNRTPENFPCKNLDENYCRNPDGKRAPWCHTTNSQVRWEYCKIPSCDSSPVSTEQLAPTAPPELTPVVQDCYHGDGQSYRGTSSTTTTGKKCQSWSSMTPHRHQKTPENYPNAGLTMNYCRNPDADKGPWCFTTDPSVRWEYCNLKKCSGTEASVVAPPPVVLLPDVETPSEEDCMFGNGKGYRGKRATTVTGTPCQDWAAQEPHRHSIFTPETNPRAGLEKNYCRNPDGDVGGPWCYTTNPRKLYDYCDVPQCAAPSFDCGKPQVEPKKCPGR
Sequence of factor XIa (P03951 388-625 limits assumed): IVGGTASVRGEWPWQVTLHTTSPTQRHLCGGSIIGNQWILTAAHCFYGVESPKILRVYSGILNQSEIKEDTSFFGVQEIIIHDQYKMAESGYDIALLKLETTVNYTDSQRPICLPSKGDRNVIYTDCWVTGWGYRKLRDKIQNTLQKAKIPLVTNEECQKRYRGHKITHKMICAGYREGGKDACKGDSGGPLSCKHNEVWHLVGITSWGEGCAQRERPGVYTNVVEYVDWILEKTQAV
Sequence of factor XIa (P03951 19-387 limits assumed): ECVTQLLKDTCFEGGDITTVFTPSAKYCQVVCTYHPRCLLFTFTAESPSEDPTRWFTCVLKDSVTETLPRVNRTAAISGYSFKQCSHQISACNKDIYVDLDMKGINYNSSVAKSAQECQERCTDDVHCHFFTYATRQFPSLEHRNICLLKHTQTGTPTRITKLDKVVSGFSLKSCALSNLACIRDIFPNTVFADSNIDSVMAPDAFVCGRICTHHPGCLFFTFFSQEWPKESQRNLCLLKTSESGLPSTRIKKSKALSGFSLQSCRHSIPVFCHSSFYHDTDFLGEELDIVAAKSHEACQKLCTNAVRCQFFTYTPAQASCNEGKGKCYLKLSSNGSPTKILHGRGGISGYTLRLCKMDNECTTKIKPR
Sequence of factor Xa (P00743 234-492 limits assumed): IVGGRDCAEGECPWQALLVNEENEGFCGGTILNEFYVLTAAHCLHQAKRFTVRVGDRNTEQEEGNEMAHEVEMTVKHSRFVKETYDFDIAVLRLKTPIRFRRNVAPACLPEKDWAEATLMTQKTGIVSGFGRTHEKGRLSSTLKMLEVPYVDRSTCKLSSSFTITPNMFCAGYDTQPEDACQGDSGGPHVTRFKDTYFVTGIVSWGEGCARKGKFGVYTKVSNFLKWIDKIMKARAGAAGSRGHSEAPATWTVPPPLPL
Sequence of factor Xa (P00743 41-180 limits assumed): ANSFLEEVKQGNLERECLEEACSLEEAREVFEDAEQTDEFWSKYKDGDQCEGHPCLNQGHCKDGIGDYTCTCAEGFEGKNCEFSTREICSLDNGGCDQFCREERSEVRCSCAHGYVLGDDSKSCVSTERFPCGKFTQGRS
Sequence of activated protein C (APC) (P04070 212-461 limits assumed): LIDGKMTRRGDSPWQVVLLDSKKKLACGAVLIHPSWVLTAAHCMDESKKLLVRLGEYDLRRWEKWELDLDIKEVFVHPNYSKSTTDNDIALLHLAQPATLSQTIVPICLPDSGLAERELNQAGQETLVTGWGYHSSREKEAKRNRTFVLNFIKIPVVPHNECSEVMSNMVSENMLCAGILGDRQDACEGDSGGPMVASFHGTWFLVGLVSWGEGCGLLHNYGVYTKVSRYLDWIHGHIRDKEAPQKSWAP
Sequence of activated protein C (APC) (P04070 43-197 limits assumed): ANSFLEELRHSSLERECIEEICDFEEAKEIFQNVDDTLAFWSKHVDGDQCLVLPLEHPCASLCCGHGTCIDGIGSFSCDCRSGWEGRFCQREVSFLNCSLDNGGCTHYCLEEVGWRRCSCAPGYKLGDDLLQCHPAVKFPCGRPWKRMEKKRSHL

Molecule: Suc-e8-O-DPRSFL-r9-c(Cy5 or rhodamine)-CONH2 [DPRSFL–ACPP]
- Km (thrombin [1]; [12]): 15 µM
- kcat (thrombin [1]; [12]): 0.3 s⁻¹
- kcat/Km (thrombin [1]; from kcat and Km): 21000 M⁻¹ s⁻¹
- cleavage by factor XIIa (factor XIIa): no cleavage
- cleavage by chymotrypsin (chymotrypsin): able to cleave
- whole blood half-life [2]: 17 ± 5 min
- fold increase in clot fluorescence intensity compared to mPEG–ACPP [3]: 2.4 fold
- uptake relative to co-injected Cy5–PLGLAG–ACPP within the same plaques (atherosclerotic plaques [4]): much higher
- cleavage by factor XIa (factor XIa): no cleavage
- uptake in hypocellular (DAPI poor) region versus cellular rich exterior (atherosclerotic plaques [5]): statistically greater
- cleavage by APC [6]: no cleavage
- cleavage by trypsin (trypsin): able to cleave
- greater cleavage product retained compared to control ACPP (human atheromas; freshly resected human atheromas bathed in probe): 63%
- cleavage by human atheromas (gel electrophoresis of homogenates) (human atheromas; slices homogenized in SDS sample buffer after incubation): cleaved
- cleavage by purified thrombin (thrombin [7]; 5 μmol L^−1 peptide, 50 nM thrombin, 20 min, 37 °C, triplicate): efficiently cleaved
- cleavage by plasmin (plasmin): able to cleave
- cleavage by factor VIIa (factor VIIa): no cleavage
- fluorescence intensity of individual plaques, Group 2 (atherosclerotic plaques [8]; n = 3, p = 0.007 vs Group 1): 43.7 ± 7.5
- whole aorta fluorescence per pixel, Group 2 (more advanced plaques) (atherosclerotic plaques [8]; n = 4, p = 0.02 vs Group 1): 24.4 ± 3.6
- fluorescence intensity of individual plaques, Group 1 (atherosclerotic plaques [8]; n = 11): 17.0 ± 9.3
- whole aorta fluorescence per pixel, Group 1 (less advanced plaques) (atherosclerotic plaques [8]; n=12): 7.8 ± 3.0
- cleavage by serum (Active thrombin in serum [9]): rapidly cleaved
- cleavage by neutrophil elastase (neutrophil elastase): no cleavage
- cleavage by factor Xa (factor Xa): able to cleave
- cleavage by cathepsin G (cathepsin G): no cleavage

Molecule: CC1CNc2c(cccc2S(=O)(=O)N[C@@H](CCCNC(=N)N)C(=O)N2CC[C@@H](C)C[C@@H]2C(=O)O)C1 (some centres unmarked) [argatroban, reference compound]
- inhibition at 4 µg/mL (Active thrombin in serum [10]): > 90%
- reduction in fluorescence intensity relative to DPRSFL–ACPP alone (human atheromas; 110 or 220 μmol L^−1 argatroban, two atheroma specimens): 76.6 ± 13.4%
- inhibition at 4 µg/mL (thrombin [7]; read-out: inhibition of DPRSFL–ACPP cleavage by thrombin): > 90%

B1: native PAR-1 receptor: native proteinase activated receptor 1, thrombin substrate (protein, UniProt P25116 42-425, looked up)
Proteinase-activated receptor …: SFLLRNPNDKYEPFWEDEEKNESGLTEYRLVSINKSSPLQKQLPAFISEDASGYLTSSWLTLFVPSVYTGVFVVSLPLNIMAIVVFILKMKVKKPAVVYMLHLATADVLFVSVLPFKISYYFSGSDWQFGSELCRFVTAAFYCNMYASILLMTVISIDRFLAVVYPMQSLSWRTLGRASFTCLAIWALAIAGVVPLLLKEQTIQVPGLNITTCHDVLNETLLEGYYAYYFSAFSAVFFFVPLIISTVCYVSIIRCLSSSAVANRSKKSRALFLSAAVFCIFIICFGPTNVLLIAHYSFLSHTSTTEAAYFAYLLCVCVSSISCCIDPLIYYYASSECQRYVYSILCCKESSDPSSYNSSGQLMASKMDTCSSNLNNSIYKKLLT
- kcat/Km (thrombin [11]): 7.6e+06 M⁻¹ s⁻¹

Reference: PMC3689578 (Integrative biology : quantitative biosciences from nano to …, 2012)
